Results as given in ChEMBL document CHEMBL2158002, “Small-molecular inhibitors of Ca²⁺-induced mitochondrial permeability transition (MPT) derived from muscle relaxant dantrolene” (2012).

Each molecule was assayed on HL-60 (assay: Inhibition of Ca2+-induced mitochondrial permeability transition in human HL60 cells at 25 uM after 40 mins relative to control). Settings: HL-60, 40 min.
Format: functional
Outline: (§1)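 Mitochondria were isolated from human leukaemia HL-60 cells, which were grown in RPMI1640 with 5% heat-inactivated FBS and penicillin/streptomycin at 37 °C under 5% CO2. Swelling was then triggered with 250 µM CaCl2 (final) and followed as the change in OD540 at 30 °C. Inhibition % at 40 min was scaled between no-CaCl2 (100%) and CaCl2-only (0%) controls.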

SMILES	inhibition at 25 µM [%]
O=C1CN(/N=C/c2ccc(-c3ccc([N+](=O)[O-])cc3)o2)C(=O)N1 [DANTROLENE SODIUM]	13
Nc1cccc(CN2C(=O)CN(NC(=O)c3ccc(-c4cccc(C(F)(F)F)c4)o3)C2=O)c1	6.5
Nc1cccc(CN2C(=O)CN(/N=C/c3ccc(-c4cccc(Cl)c4)o3)C2=O)c1	14
CN1C(=O)CN(/N=C/c2ccc(-c3cc(Cl)cc(Cl)c3)o2)C1=O	23
CN1C(=O)CN(/N=C/c2ccc(-c3cccc(Cl)c3)o2)C1=O	6
Nc1cccc(CN2C(=O)CN(NC(=O)c3ccc(-c4cc(Cl)cc(Cl)c4)o3)C2=O)c1	35
Nc1cccc(CN2C(=O)CN(NC(=O)c3ccc(-c4cccc(Cl)c4)o3)C2=O)c1	16
Nc1cccc(CN2C(=O)CN(/N=C/c3ccc(-c4cc(Cl)cc(Cl)c4)o3)C2=O)c1	14
CN1C(=O)CN(NC(=O)c2ccc(-c3cc(Cl)cc(Cl)c3)o2)C1=O	8.5
CN1C(=O)CN(NC(=O)c2ccc(-c3cccc(Cl)c3)o2)C1=O	2

These molecules were tested on HL-60 (assay: Inhibition of Ca2+-induced mitochondrial permeability transition in human HL60 cells at 50 uM after 40 mins relative to control). Settings: HL-60, 40 min.
Format: functional
Outline: as §1

SMILES	inhibition at 50 µM [%]
Nc1ccc(CN2C(=O)CN(NC(=O)c3ccc(-c4cc(Cl)cc(Cl)c4)o3)C2=O)cc1	46
Nc1cccc(CN2C(=O)CN(NC(=O)c3ccc(-c4ccccc4)o3)C2=O)c1	19
Nc1cccc(CN2C(=O)CN(NC(=O)c3ccc(-c4ccc(Cl)cc4)o3)C2=O)c1	20
Nc1cccc(CN2C(=O)CN(NC(=O)c3ccc(-c4cc(Cl)cc(Cl)c4)o3)C2=O)c1	48
O=C(NN1CC(=O)N(Cc2cccnc2)C1=O)c1ccc(-c2cc(Cl)cc(Cl)c2)o1	71
O=C(NN1CC(=O)N(Cc2ccncc2)C1=O)c1ccc(-c2cc(Cl)cc(Cl)c2)o1	8.7
Nc1cccc(CN2C(=O)CN(NC(=O)c3ccc(-c4cccc(Br)c4)o3)C2=O)c1	11
